# ChEMBL document CHEMBL3286382, “Synthesis and biological evaluation of imidazo[1,2-a]pyrimidines and imidazo[1,2-a]pyridines as new inhibitors of the Wnt/β-catenin signaling” (Eur J Med Chem, 2014)
# Activity calls are given as the source filed them. The calls are words filed in the database; no cut-off is given here.
# Experiments:
# HT-29 [1] = assay: Inhibition of Wnt signaling in human HT29 cells assessed as inhibition of beta-catenin-mediated Tcf/Lef transcriptional activity after 24 hrs by dual luciferase reporter gene assay relative to control; assay type: cell-based; conditions: HT-29, 24 h
# HT-29 [2] = assay: Antiproliferative activity against human HT-29 cells after 72 hrs by MTT assay; assay type: functional; conditions: HT-29, 72 h
# How it was run: (§1)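 Cells grown in DMEM with 10% FBS, penicillin G, streptomycin and L-glutamine, seeded 7 x 10^3 per well, left 24 h, then exposed to scalar concentrations in complete medium for 72 h at 37 °C, 5% CO2. Viability read by MTT; IC50 taken as the concentration giving 50% inhibition of proliferation.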
# LoVo = assay: Antiproliferative activity against human LoVo cells after 72 hrs by MTT assay; assay type: functional; how it was run: as §1
# HepG2 = assay: Antiproliferative activity against human HepG2 cells after 72 hrs by MTT assay; assay type: functional; conditions: HepG2, 72 h; how it was run: as §1
# A549 = assay: Antiproliferative activity against human A549 cells after 72 hrs by MTT assay; assay type: functional; conditions: A549, 72 h; how it was run: as §1
# Danio rerio [3] = species: Danio rerio; assay: Toxicity in zebrafish larvae assessed as mortality at 5 to 25 uM treated for 7 days; assay type: organism-based; conditions: in vivo, 168 h
# How it was run: (§2)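 Wild-type zebrafish larvae raised under standard conditions were exposed to compounds dissolved in E3 medium. The medium containing compound was renewed every day for 7 days. The read-out was survival rate (mortality) at the end of exposure.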
# Danio rerio [4] = species: Danio rerio; assay: Toxicity in zebrafish larvae assessed as mortality at 1 uM treated for 7 days; assay type: organism-based; conditions: in vivo, 168 h; how it was run: as §2
# Danio rerio [5] = species: Danio rerio; assay: Inhibition of Wnt/beta-catenin signaling in zebrafish larvae assessed as inhibition of Tcf/Lef transcriptional activity measured as thinner intestine at 1 uM after 72 hrs by GFP reporter assay; assay type: functional, organism-based
# How it was run: (§3)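 TCF/LEF-GFP reporter zebrafish were exposed from 24 hours post-fertilization for 72 h, with compounds dissolved in E3 medium that was renewed daily. GFP in the head and intestine was imaged by fluorescence stereomicroscope at 8X, alongside bright-field images.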
# HT-29 [6] = assay: Inhibition of Wnt signaling in human HT29 cells assessed as inhibition of beta-catenin-mediated Tcf/Lef transcriptional activity at 25 uM after 24 hrs by dual luciferase reporter gene assay relative to control; assay type: cell-based
# How it was run: (§4)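 HT-29 cells (1.4 x 10^4) were co-transfected with 1 µg BAT-LUX, which carries 7 TCF sites and the siamois promoter driving firefly luciferase, plus 1 µg Renilla vector. Cells were then treated at 37 °C for 24 h, with or without the GSK-3β inhibitor LiCl. Dual-Glo readout; values are the mean firefly/Renilla ratio.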
# HT-29 [7] = assay: Inhibition of Wnt signaling in human HT29 cells assessed as inhibition of beta-catenin-mediated Tcf/Lef transcriptional activity at 25 uM after 24 hrs by dual luciferase reporter gene assay relative to control in presence of GSK-3beta inhibitor LiCl; assay type: cell-based; how it was run: as §4
# HT-29 [8] = assay: Inhibition of Wnt/beta-catenin signaling in human HT29 cells assessed as […] in axin2 mRNA expression at 25 uM after 24 hrs by quantitative real-time PCR assay; assay type: cell-based
# How it was run: (§5)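 Total RNA was extracted with TRIzol from HT-29 cells treated for 24 h. Transcripts were measured by real-time RT-PCR with GUS as the reference gene, and expression was expressed relative to untreated cells.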
# HT-29 [9] = assay: Inhibition of Wnt signaling in human HT29 cells assessed as beta-catenin dephosphorylation at S33/37/T41 residues at 25 uM after 24 hrs by Western blot analysis; assay type: cell-based
# How it was run: (§6)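 After 24 h exposure, HT-29 cells were washed in cold PBS, lysed on ice for 30 min and cleared at 15 000 g, 4 °C. 10 µg protein was run on 12% SDS-PAGE and transferred to PVDF. Blots were probed with specific primary antibodies, then peroxidase-labelled secondaries, and developed by ECL. β-actin re-probing served as the loading control.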
# HT-29 [10] = assay: Inhibition of Wnt/beta-catenin signaling in human HT29 cells assessed as GSK3-beta dephosphorylation at Ser21/Ser9 residues at 25 uM after 24 hrs by Western blot analysis; assay type: cell-based; how it was run: as §6
# HT-29 [11] = assay: Inhibition of Wnt/beta-catenin signaling in human HT29 cells assessed as decrease in TCF1 protein level at 25 uM after 24 hrs by Western blot analysis; assay type: cell-based; how it was run: as §6
# HT-29 [12] = assay: Inhibition of Wnt/beta-catenin signaling in human HT29 cells assessed as downregulation of cyclin D1 protein expression at 25 uM after 24 hrs by Western blot analysis; assay type: cell-based; how it was run: as §6
# HT-29 [13] = assay: Inhibition of Wnt/beta-catenin signaling in human HT29 cells assessed as increase in p21 protein expression at 25 uM after 24 hrs by Western blot analysis; assay type: cell-based; how it was run: as §6
# HT-29 [14] = assay: Inhibition of Wnt/beta-catenin signaling in human HT29 cells assessed as downregulation of cyclin B1 protein expression at 25 uM after 24 hrs by Western blot analysis; assay type: cell-based; how it was run: as §6
# HT-29 [15] = assay: Inhibition of Wnt/beta-catenin signaling in human HT29 cells assessed as increase in phosphorylated c-myc level at 25 uM after 24 hrs by Western blot analysis; assay type: cell-based; how it was run: as §6
# HT-29 [16] = assay: Inhibition of Wnt/beta-catenin signaling in human HT29 cells assessed as decrease in TCF4 mRNA expression at 25 uM after 24 hrs by quantitative real-time PCR assay; assay type: cell-based; how it was run: as §5
# HT-29 [17] = assay: Inhibition of Wnt/beta-catenin signaling in human HT29 cells assessed as effect on c-myc mRNA expression at 25 uM after 24 hrs by quantitative real-time PCR assay; assay type: cell-based; how it was run: as §5
# HT-29 [18] = assay: Cell cycle arrest in human HT-29 cells assessed as accumulation of cells at G1 phase at 25 uM after 24 hrs by flow cytometry; assay type: functional, cell-based
# How it was run: (§7)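 Exponentially growing HT-29 cells (1.5 × 10^5) were treated with the compounds for 24 h, then collected and fixed in ice-cold 70% ethanol. Fixed cells were treated with lysis buffer holding RNase A and 0.1% Triton X-100, stained with PI and analysed for DNA content by flow cytometry.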
# HT-29 [19] = assay: Cell cycle arrest in human HT-29 cells assessed as reduction of cells in S phase at 25 uM after 24 hrs by flow cytometry; assay type: functional, cell-based; how it was run: as §7
# HT-29 [20] = assay: Cell cycle arrest in human HT-29 cells assessed as reduction of cells in G2/M phase at 25 uM after 24 hrs by flow cytometry; assay type: functional, cell-based; how it was run: as §7
# Danio rerio [21] = species: Danio rerio; assay: Toxicity in zebrafish larvae assessed as mortality at 25 uM treated for 7 days; assay type: organism-based; conditions: in vivo, 168 h; how it was run: as §2
# Danio rerio [22] = assay: Inhibition of Wnt/beta-catenin signaling in zebrafish larvae assessed as inhibition of Tcf/Lef transcriptional activity measured as pericardial edema at 10 uM after 72 hrs by GFP reporter assay; assay type: functional, organism-based; how it was run: as §3
# Danio rerio [23] = species: Danio rerio; assay: Inhibition of Wnt/beta-catenin signaling in zebrafish larvae assessed as inhibition of Tcf/Lef transcriptional activity measured as dysmorphic craniofacial features at 10 uM after 72 hrs by GFP reporter assay; assay type: functional, organism-based; how it was run: as §3
# Danio rerio [24] = species: Danio rerio; assay: Inhibition of Wnt/beta-catenin signaling in zebrafish larvae assessed as inhibition of Tcf/Lef transcriptional activity measured as thinner intestine at 10 uM after 72 hrs by GFP reporter assay; assay type: functional, organism-based; how it was run: as §3
# [25] = Antiproliferative activity against human fibroblasts after 72 hrs by MTT assay; assay type: cell-based, Fibroblast
smiles,measurement,setting,value
CC(=O)Nc1cc(=O)n(Cc2ccccc2)c(SCc2ccccc2)n1,IC50,HT-29 [1],35.6 µM
same,GI50,HT-29 [2],79.3 µM
same,GI50,LoVo,56.3 µM
same,GI50,HepG2,71.7 µM
same,GI50,A549,50.4 µM
same,Activity,Danio rerio [3],Toxic
same,Activity,Danio rerio [4],Non-toxic
same,inhibition,Danio rerio [5],Active
Cc1ccn2cc(-c3ccc(N(Cc4ccccc4)Cc4ccccc4)cc3)nc2c1,IC50,HT-29 [1],24.1 µM
same,GI50,HT-29 [2],6.9 µM
same,GI50,LoVo,5.7 µM
same,GI50,HepG2,18.4 µM
same,GI50,A549,17.2 µM
same,inhibition,HT-29 [6],Active
same,inhibition,HT-29 [7],Active
same,inhibition,HT-29 [8],Active
same,inhibition,HT-29 [9],Active
same,inhibition,HT-29 [10],inactive
same,inhibition,HT-29 [11],Active
same,inhibition,HT-29 [12],Active
same,inhibition,HT-29 [13],Active
same,inhibition,HT-29 [14],Active
same,inhibition,HT-29 [15],Active
same,inhibition,HT-29 [16],Active
same,inhibition,HT-29 [17],inactive
same,Activity,HT-29 [18],Active
same,Activity,HT-29 [19],Active
same,Activity,HT-29 [20],Active
same,Activity,Danio rerio [21],Toxic
same,inhibition,Danio rerio [22],Active
same,inhibition,Danio rerio [23],Active
same,inhibition,Danio rerio [24],Active
same,GI50 at 72 h,[25],52.3 µM
